This note sets out measurements from ChEMBL document CHEMBL2434857, “Imidazopyridazines as potent inhibitors of Plasmodium falciparum calcium-dependent protein kinase 1 (PfCDPK1): Preparation and evaluation of pyrazole linked analogues” (Bioorg Med Chem Lett, 2013).

Data set [1] in a line: Inhibition of full length recombinant Plasmodium falciparum CDPK1 using MTIP as substrate assessed as amount of ATP remaining after 1 hr by luminescence assay.
Another data set concerns Plasmodium falciparum. Kind of data set: Antiparasitic activity against Plasmodium falciparum assessed as parasite growth inhibition after 48 hrs by hydroethidine staining-based flow cytometric analysis. Type of data set: functional, organism-based. The method, boiled down: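 Compounds diluted into 2% DMSO were added to cultured parasites 24 h post-invasion and incubated under static conditions. Cells were harvested 48 h later and stained for parasite DNA with hydroethidine for flow cytometry. Growth inhibition (%) = (1 − parasitaemia of treated culture / parasitaemia of control culture) × 100, and EC50 was derived from it.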
For orientation: A flow cytometer gives signals particle by particle.

Data set [2] can be described thus: Lipophilicity, log D of the compound in octanol-phosphate buffered saline at 100 uM after 12 hrs by shake flask method. Type of data set: physicochemical.
The target in data set [3] is Serine/threonine-protein kinase PAK 4 (Homo sapiens) (UniProt O96013). Kind of data set: Inhibition of human PAK4 at 1 uM.
Data set [4] addresses Dual specificity tyrosine-phosphorylation-regulated kinase 1A (Homo sapiens) (UniProt Q13627). Kind of data set: Inhibition of human DRYK1A at 1 uM.
Data set [5] is filed under the species Homo sapiens. Kind of data set: Inhibition of human CK1 at 1 uM.
Data set [6] addresses Casein kinase II (Homo sapiens) (UniProt P67870+P68400+P19784). Kind of data set: Inhibition of human CK2 at 1 uM. Type of data set: protein-complex assay.
Data set [7] deals with MAP/microtubule affinity-regulating kinase 3 (Homo sapiens) (UniProt P27448). Description: Inhibition of human MARK3 at 1 uM.
Data set [8] has as its target Serine/threonine-protein kinase BRSK2 (Homo sapiens) (UniProt Q8IWQ3). Description: Inhibition of human BRSK2 at 1 uM.
Data set [9] deals with Phosphorylase kinase (Homo sapiens) (UniProt P15735+P46020+P46019+Q93100+Q16816). Kind of data set: Inhibition of human PHK at 1 uM. Type of data set: protein-complex assay.
The target of data set [10] is Rho-associated protein kinase 2 (Homo sapiens) (UniProt O75116). Description: Inhibition of human ROCK2 at 1 uM.
Data set [11] has as its target MAP kinase-interacting serine/threonine-protein kinase 2 (Homo sapiens) (UniProt Q9HBH9). Kind of data set: Inhibition of human MNK2 at 1 uM.
For data set [12], the target named is Tyrosine-protein kinase BTK (Homo sapiens) (UniProt Q06187). Description: Inhibition of human BTK at 1 uM.
The target of data set [13] is Maternal embryonic leucine zipper kinase (Homo sapiens) (UniProt Q14680). Description: Inhibition of human MELK at 1 uM.
Data set [14] addresses Serine/threonine-protein kinase 3 (Homo sapiens) (UniProt Q13188). Description: Inhibition of human MST2 at 1 uM.
Data set [15] concerns the target Ribosomal protein S6 kinase alpha-1 (Homo sapiens) (UniProt Q15418). Description: Inhibition of human RSK1 at 1 uM.
The target of data set [16] is MAP kinase-interacting serine/threonine-protein kinase 1 (Homo sapiens) (UniProt Q9BUB5). Description: Inhibition of human MNK1 at 1 uM.
MAP kinase-interacting serine/threonine-protein kinase 1 (Homo sapiens), sequence (Q9BUB5 whole entry, looked up): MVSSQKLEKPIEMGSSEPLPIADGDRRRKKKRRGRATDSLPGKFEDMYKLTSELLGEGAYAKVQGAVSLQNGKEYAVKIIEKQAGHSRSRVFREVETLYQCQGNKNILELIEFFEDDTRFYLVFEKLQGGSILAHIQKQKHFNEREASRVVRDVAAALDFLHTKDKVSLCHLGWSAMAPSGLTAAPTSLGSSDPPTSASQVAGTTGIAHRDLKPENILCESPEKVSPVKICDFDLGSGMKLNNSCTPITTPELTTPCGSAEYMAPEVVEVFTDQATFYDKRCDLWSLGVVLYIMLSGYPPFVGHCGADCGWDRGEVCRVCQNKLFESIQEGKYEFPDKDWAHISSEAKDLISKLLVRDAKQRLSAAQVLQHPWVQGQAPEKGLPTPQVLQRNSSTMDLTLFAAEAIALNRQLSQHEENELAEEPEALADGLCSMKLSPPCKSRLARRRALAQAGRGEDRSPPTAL
The target of data set [17] is Receptor tyrosine-protein kinase erbB-4 (Homo sapiens) (UniProt Q15303). Kind of data set: Inhibition of human HER4 at 1 uM.
The species named for data set [18] is Homo sapiens. Description: Inhibition of human VEGFR at 1 uM.
Data set [19] concerns the target Tyrosine-protein kinase Yes (Homo sapiens) (UniProt P07947). Description: Inhibition of human YES1 at 1 uM.
The target in data set [20] is Ephrin type-A receptor 2 (Homo sapiens) (UniProt P29317). Description: Inhibition of human EPHA2 at 1 uM.
The target of data set [21] is Interleukin-1 receptor-associated kinase 4 (Homo sapiens) (UniProt Q9NWZ3). Kind of data set: Inhibition of human IRAK4 at 1 uM.
Interleukin-1 receptor-associated kinase 4 (Homo sapiens), sequence (Q9NWZ3 whole entry): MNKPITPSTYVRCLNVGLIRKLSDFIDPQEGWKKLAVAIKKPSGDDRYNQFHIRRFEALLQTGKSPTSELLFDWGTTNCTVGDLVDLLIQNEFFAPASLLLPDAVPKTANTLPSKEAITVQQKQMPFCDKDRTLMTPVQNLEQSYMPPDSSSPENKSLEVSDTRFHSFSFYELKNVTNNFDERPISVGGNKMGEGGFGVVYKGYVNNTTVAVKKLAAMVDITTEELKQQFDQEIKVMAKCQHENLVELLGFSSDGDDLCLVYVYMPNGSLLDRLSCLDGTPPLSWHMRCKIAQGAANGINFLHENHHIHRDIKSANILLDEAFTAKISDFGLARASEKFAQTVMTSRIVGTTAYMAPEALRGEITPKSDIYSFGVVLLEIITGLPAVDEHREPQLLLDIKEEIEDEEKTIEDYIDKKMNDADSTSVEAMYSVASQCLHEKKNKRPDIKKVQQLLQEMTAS
In data set [22] the target is Proto-oncogene tyrosine-protein kinase Src (Homo sapiens) (UniProt P12931). Kind of data set: Inhibition of human SRC at 1 uM.
Proto-oncogene tyrosine-protein kinase Src (Homo sapiens), sequence (P12931 2-536 limits assumed): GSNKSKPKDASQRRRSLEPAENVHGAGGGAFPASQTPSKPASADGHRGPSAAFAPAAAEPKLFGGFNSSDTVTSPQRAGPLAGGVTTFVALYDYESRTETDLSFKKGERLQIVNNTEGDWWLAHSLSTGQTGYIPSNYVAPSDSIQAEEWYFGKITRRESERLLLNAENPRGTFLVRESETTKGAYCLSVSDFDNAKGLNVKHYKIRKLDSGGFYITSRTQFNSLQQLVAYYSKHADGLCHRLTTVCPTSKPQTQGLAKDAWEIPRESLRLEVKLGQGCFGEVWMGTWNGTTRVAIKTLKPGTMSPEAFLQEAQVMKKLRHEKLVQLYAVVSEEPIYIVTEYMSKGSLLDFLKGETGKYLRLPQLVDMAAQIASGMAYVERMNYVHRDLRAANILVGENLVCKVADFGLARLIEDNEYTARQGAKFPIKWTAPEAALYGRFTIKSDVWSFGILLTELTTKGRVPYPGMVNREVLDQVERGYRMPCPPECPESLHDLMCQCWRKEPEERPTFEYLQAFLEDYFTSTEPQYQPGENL
Data set [23] addresses Mitogen-activated protein kinase kinase kinase 9 (Homo sapiens) (UniProt P80192). Kind of data set: Inhibition of human MLK1 at 1 uM.
The target in data set [24] is Mitogen-activated protein kinase kinase kinase 11 (Homo sapiens) (UniProt Q16584). Description: Inhibition of human MLK3 at 1 uM.
Data set [25] concerns the target Misshapen-like kinase 1 (Homo sapiens) (UniProt Q8N4C8). Description: Inhibition of human MINK1 at 1 uM.
The target in data set [26] is Mitogen-activated protein kinase kinase kinase kinase 2 (Homo sapiens) (UniProt Q12851). Kind of data set: Inhibition of human GCK at 1 uM.
Mitogen-activated protein kinase kinase kinase kinase 2 (Homo sapiens), sequence (Q12851 whole entry): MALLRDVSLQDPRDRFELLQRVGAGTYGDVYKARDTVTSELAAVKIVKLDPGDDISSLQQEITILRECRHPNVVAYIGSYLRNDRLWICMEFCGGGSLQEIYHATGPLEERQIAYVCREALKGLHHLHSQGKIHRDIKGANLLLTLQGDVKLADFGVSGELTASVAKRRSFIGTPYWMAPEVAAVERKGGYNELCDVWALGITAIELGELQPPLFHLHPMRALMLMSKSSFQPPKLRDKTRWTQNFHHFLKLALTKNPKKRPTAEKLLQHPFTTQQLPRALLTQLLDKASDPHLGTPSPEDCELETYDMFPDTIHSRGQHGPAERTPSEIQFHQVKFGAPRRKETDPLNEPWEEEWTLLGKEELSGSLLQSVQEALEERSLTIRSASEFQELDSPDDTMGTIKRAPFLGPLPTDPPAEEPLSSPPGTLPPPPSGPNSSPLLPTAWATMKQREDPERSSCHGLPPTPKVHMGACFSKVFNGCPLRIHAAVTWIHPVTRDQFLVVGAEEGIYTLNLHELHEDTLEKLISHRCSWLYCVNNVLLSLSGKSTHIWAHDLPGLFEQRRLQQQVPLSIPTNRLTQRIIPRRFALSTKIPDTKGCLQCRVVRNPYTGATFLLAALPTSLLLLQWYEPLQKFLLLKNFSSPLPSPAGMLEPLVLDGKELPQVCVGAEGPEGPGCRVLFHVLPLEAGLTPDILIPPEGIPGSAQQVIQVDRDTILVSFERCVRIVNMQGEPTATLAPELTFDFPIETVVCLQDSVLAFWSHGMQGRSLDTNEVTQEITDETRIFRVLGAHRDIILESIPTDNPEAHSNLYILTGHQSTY
For data set [27], the target named is NUAK family SNF1-like kinase 1 (Homo sapiens) (UniProt O60285). Description: Inhibition of human NUAK1 at 1 uM.
Data set [28] concerns the target Serine/threonine-protein kinase pim-1 (Homo sapiens) (UniProt P11309). Kind of data set: Inhibition of human PIM1 at 1 uM.
Data set [29] addresses Serine/threonine-protein kinase Chk1 (Homo sapiens) (UniProt O14757). Kind of data set: Inhibition of human CHK1 at 1 uM.
For data set [30], the target named is Myosin light chain kinase, smooth muscle (Homo sapiens) (UniProt Q15746). Description: Inhibition of human SmMLCK at 1 uM.
Myosin light chain kinase, smooth muscle (Homo sapiens), sequence (Q15746 whole entry): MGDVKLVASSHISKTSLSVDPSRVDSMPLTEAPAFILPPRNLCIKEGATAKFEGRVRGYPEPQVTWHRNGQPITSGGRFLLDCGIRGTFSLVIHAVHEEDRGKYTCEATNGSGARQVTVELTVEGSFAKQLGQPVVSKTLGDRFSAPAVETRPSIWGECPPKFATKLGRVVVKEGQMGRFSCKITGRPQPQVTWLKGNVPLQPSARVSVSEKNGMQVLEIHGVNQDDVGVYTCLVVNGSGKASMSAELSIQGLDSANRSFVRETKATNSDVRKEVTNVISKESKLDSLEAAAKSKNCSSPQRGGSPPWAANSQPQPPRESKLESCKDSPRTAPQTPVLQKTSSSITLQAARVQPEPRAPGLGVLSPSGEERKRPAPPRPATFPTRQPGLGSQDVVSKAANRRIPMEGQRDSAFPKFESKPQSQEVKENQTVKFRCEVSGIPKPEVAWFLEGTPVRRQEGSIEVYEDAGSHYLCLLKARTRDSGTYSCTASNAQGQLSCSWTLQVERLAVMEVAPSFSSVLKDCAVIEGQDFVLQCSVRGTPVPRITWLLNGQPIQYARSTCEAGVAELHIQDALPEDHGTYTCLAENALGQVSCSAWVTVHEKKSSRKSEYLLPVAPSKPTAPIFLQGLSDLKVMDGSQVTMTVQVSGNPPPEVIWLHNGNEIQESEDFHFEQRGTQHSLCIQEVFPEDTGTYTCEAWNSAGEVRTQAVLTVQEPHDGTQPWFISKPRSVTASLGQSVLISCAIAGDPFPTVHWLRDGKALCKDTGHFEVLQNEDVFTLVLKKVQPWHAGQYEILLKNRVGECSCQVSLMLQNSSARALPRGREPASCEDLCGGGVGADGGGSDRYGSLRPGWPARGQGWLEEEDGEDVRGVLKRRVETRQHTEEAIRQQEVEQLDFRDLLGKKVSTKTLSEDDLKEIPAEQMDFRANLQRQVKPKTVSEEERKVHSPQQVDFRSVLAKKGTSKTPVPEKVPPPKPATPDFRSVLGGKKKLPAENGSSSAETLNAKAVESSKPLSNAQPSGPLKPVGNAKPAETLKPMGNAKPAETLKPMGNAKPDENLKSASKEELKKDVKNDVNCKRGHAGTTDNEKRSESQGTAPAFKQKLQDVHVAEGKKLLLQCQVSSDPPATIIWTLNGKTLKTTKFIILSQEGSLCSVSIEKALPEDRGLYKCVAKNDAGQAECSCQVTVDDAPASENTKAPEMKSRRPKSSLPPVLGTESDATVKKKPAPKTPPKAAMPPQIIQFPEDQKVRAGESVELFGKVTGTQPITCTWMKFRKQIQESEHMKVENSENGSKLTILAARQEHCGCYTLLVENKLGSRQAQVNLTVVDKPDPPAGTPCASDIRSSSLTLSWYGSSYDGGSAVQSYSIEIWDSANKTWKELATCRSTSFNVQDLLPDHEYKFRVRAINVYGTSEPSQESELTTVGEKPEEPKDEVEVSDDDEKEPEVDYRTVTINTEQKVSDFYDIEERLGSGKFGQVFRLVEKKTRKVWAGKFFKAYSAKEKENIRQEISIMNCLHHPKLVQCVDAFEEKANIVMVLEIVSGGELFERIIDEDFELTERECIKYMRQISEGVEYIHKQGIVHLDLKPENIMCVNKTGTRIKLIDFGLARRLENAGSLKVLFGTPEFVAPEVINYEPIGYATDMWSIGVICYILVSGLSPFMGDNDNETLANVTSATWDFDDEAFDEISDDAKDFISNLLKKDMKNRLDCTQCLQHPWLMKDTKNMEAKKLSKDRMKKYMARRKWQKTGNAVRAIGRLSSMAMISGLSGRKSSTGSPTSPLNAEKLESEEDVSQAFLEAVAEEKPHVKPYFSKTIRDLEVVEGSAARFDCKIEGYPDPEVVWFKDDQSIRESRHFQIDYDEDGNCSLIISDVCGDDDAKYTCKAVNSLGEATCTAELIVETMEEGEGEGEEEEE
Data set [31] deals with Serine/threonine-protein kinase N2 (Homo sapiens) (UniProt Q16513). Description: Inhibition of human PRK2 at 1 uM.
For data set [32], the target named is Fibroblast growth factor receptor 1 (Homo sapiens) (UniProt P11362). Kind of data set: Inhibition of human FGFR1 at 1 uM.
Data set [33] has as its target Tyrosine-protein kinase Lck (Homo sapiens) (UniProt P06239). Kind of data set: Inhibition of human LCK at 1 uM.
Data set [34] addresses Serine/threonine-protein kinase Chk2 (Homo sapiens) (UniProt O96017). Description: Inhibition of human CHK2 at 1 uM.
The target of data set [35] is Aurora kinase B (Homo sapiens) (UniProt Q96GD4). Description: Inhibition of human Aurora kinase B at 1 uM.
Data set [36] addresses Ribosomal protein S6 kinase alpha-5 (Homo sapiens) (UniProt O75582). Description: Inhibition of human MSK1 at 1 uM.
Data set [37] concerns the target Serine/threonine-protein kinase D1 (Homo sapiens) (UniProt Q15139). Description: Inhibition of human PKD1 at 1 uM.
Data set [38] is described as follows: Apparent permeability of the compound at 50 to 200 uM after 5 hrs by PAMPA. Type of data set: ADME. (The PAMPA barrier holds no transporters, so it reflects passive diffusion.)

One may read the IC50 as the concentration that gives 50% inhibition. In general, EC50 refers to the concentration giving half of the maximal effect. One may read the logD as the decadic logarithm of the distribution of all forms, ionised or not, between an organic phase and buffer at a given pH. A lower logD goes with a more hydrophilic compound. The term Papp denotes a coefficient for how fast a substance crosses the barrier.

Activity calls are given as the source filed them. The rule behind the calls is not given here.

Serine/threonine-protein kinase pim-1 (Homo sapiens), sequence (P11309 whole entry, looked up): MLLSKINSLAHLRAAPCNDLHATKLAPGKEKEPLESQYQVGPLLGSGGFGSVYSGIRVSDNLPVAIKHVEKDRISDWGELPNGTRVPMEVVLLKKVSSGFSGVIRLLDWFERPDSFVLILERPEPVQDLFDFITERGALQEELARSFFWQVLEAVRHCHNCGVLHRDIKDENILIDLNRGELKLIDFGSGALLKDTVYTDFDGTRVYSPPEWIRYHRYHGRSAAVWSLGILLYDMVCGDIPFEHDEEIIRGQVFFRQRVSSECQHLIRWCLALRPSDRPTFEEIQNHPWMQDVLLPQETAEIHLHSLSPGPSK
Tyrosine-protein kinase Yes (Homo sapiens), sequence (P07947 2-543 limits assumed): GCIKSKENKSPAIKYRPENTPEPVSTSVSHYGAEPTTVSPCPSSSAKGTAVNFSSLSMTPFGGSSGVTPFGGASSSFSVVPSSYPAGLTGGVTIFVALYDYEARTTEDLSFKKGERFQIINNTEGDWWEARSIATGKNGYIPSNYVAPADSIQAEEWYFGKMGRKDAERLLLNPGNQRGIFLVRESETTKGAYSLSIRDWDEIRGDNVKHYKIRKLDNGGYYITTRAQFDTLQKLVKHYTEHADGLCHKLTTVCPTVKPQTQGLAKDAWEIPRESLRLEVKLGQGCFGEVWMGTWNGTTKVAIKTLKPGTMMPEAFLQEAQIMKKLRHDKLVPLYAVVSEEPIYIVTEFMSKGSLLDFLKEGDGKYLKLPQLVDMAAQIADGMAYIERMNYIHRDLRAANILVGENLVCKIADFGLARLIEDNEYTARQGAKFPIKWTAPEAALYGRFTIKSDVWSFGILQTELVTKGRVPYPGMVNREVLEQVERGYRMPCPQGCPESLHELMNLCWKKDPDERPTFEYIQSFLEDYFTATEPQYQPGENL

Consider `CN1CCC(Nc2ccc3ncc(-c4cnn(-c5ccccc5)c4)n3n2)CC1`, for which the IC50 in [1] was 71 nM.
For the compound `CN1CCC(Nc2ccc3ncc(-c4cnn(-c5ccc(F)cc5)c4)n3n2)CC1`, the half-maximal effective concentration (EC50) with Plasmodium falciparum came to 561 nM. Further, the pH-dependent lipophilicity (logD) at 12 h, 100 µM in data set [2] was 2.8. Moreover, in data set [1], the IC50 turned out to be 45 nM.
With `CN1CCC(Nc2ccc3ncc(-c4cnn(C5CCCC5)c4)n3n2)CC1`, the IC50 in data set [1] stood at 1980 nM.
In the case of `CN1CCC(Nc2ccc3ncc(-c4cnn(-c5ccc(C#N)cc5)c4)n3n2)CC1`, the inhibition result (in data set [3]; in [4]; in the data set listed under Homo sapiens [5]; in [6]; in [7]; in data set [8]) was “Active” in each case. Moreover, the inhibition result in data set [9], in data set [10], in [11], in [12], in data set [13] and in data set [14] was “Active” throughout. Moreover, the inhibition entry (in data set [15]; in data set [16]; in [17]; in the data set listed under Homo sapiens [18]; in data set [19]; in [20]) was “Active” each time. Also, the inhibition entry in data set [21], in data set [22], in data set [23], in [24], in data set [25] and in data set [26] was “Active” throughout. The inhibition entry in data set [27], in data set [28], in data set [29], in data set [30] and in data set [31] was “Active” in each case.
In data set [2], `CN1CCC(Nc2ccc3ncc(-c4cnn(-c5ncccc5F)c4)n3n2)CC1` had a logD at 12 h, 100 µM of 2.9.
As to `Cc1cc(F)ccc1-n1cc(-c2cnc3ccc(NC4CCN(C)CC4)nn23)cn1`, in data set [2], the logD at 12 h, 100 µM stood at 2.9.
Compound `CN1CCC(Nc2ccc3ncc(-c4cnn(-c5ccc(F)cc5F)c4)n3n2)CC1` had a logD at 12 h, 100 µM in data set [2] of 2.9.
As for `c1ccc(-n2cc(-c3cnc4ccc(NC5CCNCC5)nn34)cn2)cc1`, the inhibition entry (in data set [16]; in data set [32]; in data set [17]; in the data set filed under Homo sapiens [18]; in data set [19]; in data set [20]) was “Active” in each case. Further, the inhibition result in data set [33], in data set [21], in data set [22], in data set [23], in data set [24] and in [25] was “Active” throughout. For the same compound, the inhibition result in [26], in data set [27], in data set [28], in data set [29], in data set [34] and in data set [35] was “Active” in each case. Moreover, the inhibition entry in [36], in data set [30], in data set [37] and in [31] was “Active” throughout.
With `CN1CCC(Nc2ccc3ncc(-c4cnn(Cc5ccccc5F)c4)n3n2)CC1`, the logD at 12 h, 100 µM in [2] was found to be 3. In [1], the IC50 turned out to be 331 nM.
Consider `CN1CCC(Nc2ccc3ncc(-c4cnn(-c5cccc(F)c5)c4)n3n2)CC1`, for which the apparent permeability coefficient (Papp) at 5 h, up to 200 µM in data set [38] is 11 ×10⁻⁶ cm/s. In addition, in the data set with Plasmodium falciparum, the EC50 came to 394 nM. For the same compound, in [2], the logD at 12 h, 100 µM was found to be 3.1. For the same compound, the IC50 in data set [1] was 20 nM.
Regarding `CN1CCC(Nc2ccc3ncc(-c4cnn(-c5ccc(F)cn5)c4)n3n2)CC1`, the logD at 12 h, 100 µM in [2] is 2.9.
